Source: ChEMBL document CHEMBL1155945, “Discovery of 2-chloro-N-(4-methoxyphenyl)-N-methylquinazolin-4-amine (EP128265, MPI-0441138) as a potent inducer of apoptosis with high in vivo activity” (J Med Chem, 2008)
Activity calls are given as the source filed them. No cut-off for these calls is given here.

How the values were obtained:
HCT-116 [1] = assay: Induction of apoptosis in human HCT116 cells assessed as caspase 3 activation after 24 hrs; format: functional, cell-based; details: HCT-116, 24 h
Summary of the method: (§1)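 A live-cell, high-throughput caspase-3 activator assay was used, with fluorescent caspase-3 substrates in intact cells. EC50 values for caspase activation are the mean ± SEM of three or more experiments.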

T47D [2] = assay: Induction of apoptosis in human T47D cells assessed as caspase 3 activation after 24 hrs; format: functional, cell-based; summary of the method: as §1
P388 [3] = assay: Cytotoxicity against mouse P388 cells; format: functional, cell-based
Summary of the method: (§2)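 Cytotoxicity IC50 was measured in parental P388 cells and in the P388/ADR line, which overexpresses the ABC transporter Pgp-1 (MDR-1). Values are the mean ± SEM of three experiments.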

P388 [4] = assay: Cytotoxicity against adriamycin-resistant mouse P388 cells expressing p-glycoprotein; format: functional, cell-based; summary of the method: as §2
[5] = Displacement of fluorescent labeled colchicine from tubulin at 50 uM
MX1 [6] = assay: Antitumor activity in human MX1 cells xenografted crl:Nu/Nu-nuBR mouse assessed as tumor growth inhibition at 2.5 mg/kg, iv administered once a day for 5 days for 2 weeks; format: functional
Mus musculus [7] = assay: AUC in C57BL/6 mouse brain at 2.5 mg/kg, iv; format: ADME, organism-based; design: dose 2.5 mg/kg, route intravenous; details: in vivo
T47D [8] = assay: Growth inhibition of human T47D cells after 48 hrs by CellTiter-Glo assay; format: functional
Summary of the method: (§3)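 Cells were exposed continuously to the compound for 48 h at 37 °C. CellTiter-Glo reagent was then added and the samples mixed by agitation. After 10-15 min at room temperature, luminescence was read. GI50 was taken as 50% inhibition of cell proliferation. Values are the mean ± SEM of three experiments.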

Mus musculus [9] = assay: AUC in C57BL/6 mouse plasma at 2.5 mg/kg, iv; format: ADME, organism-based; design: dose 2.5 mg/kg, route intravenous; details: in vivo
MX1 [10] = assay: Antitumor activity in human MX1 cells xenografted crl:Nu/Nu-nuBR mouse assessed as tumor growth inhibition at 10 mg/kg, iv administered once weekly for 2 weeks; format: functional; details: MX1, 336 h
PC-3 = assay: Antitumor activity in human PC3 cells xenografted crl:Nu/Nu-nuBR mouse assessed as tumor growth inhibition at 10 mg/kg, iv administered once weekly for 2 weeks; format: functional, organism-based; design: dose 10 mg/kg
Mus musculus [11] = assay: Toxicity in human MX1 cells xenografted crl:Nu/Nu-nuBR mouse assessed as decrease in body weight at 10 mg/kg, iv administered once weekly for 2 weeks; format: organism-based; design: dose 10 mg/kg, route intravenous; scale not given: the % may be the effect or the level left; details: in vivo, 336 h
HCT-116 [12] = assay: Growth inhibition of human HCT116 cells after 48 hrs by CellTiter-Glo assay; format: functional; details: HCT-116, 48 h; summary of the method: as §3
[13] = Therapeutic index, ratio of MTD for human MX1 cells xenografted crl:Nu/Nu-nuBR mouse to tumor growth inhibition in human MX1 cells xenografted crl:Nu/Nu-nuBR mouse; details: in vivo
[14] = Toxicity in human MX1 cells xenografted crl:Nu/Nu-nuBR mouse; format: organism-based; details: in vivo
Summary of the method: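 MX-1 human breast tumour xenograft in mice; dosed intravenously once weekly at several dose levels […]. Tolerability was judged by maximum body weight decrease, alongside tumour growth measurement.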

[15] = Inhibition of tubulin polymerization

Compound	EC50 (HCT-116 [1]) [nM]	EC50 (T47D [2]) [nM]	further results
COc1ccc(Oc2ncnc3ccccc23)cc1	> 10000	> 10000	–
COc1ccc(CN(C)c2nc(Cl)nc3ccccc23)cc1	120	68	–
CC(=O)O[C@@]12CO[C@@H]1C[C@H](O)[C@@]1(C)C(=O)[C@H](O)C3=C(C)[C@@H](OC(=O)[C@H](O)[C@@H](NC(=O)OC(C)(C)C)c4ccccc4)C[C@@](O)([C@@H](OC(=O)c4ccccc4)[C@H]21)C3(C)C [DOCETAXEL]	–	–	IC50 (P388 [3]): 2 nM; IC50 (P388 [4]): 277 nM
CN(c1ccc(Cl)cc1)c1nc(Cl)nc2ccccc12	72	68	–
CN(c1ccc(OC(F)(F)F)cc1)c1nc(Cl)nc2ccccc12	59	49	–
COc1ccc(N(C)c2nc(Cl)nc3ccccc23)cc1	–	–	Activity [5]: Active; inhibition in vivo at 2.5 mg/kg (MX1 [6]): 90%; AUC (Mus musculus [7]): 20563 ng/mL; GI50 (T47D [8]): 1 nM; AUC (Mus musculus [9]): 669 ng/mL; IC50 (P388 [3]): 2.1 nM; inhibition in vivo at 10 mg/kg (MX1 [10]): > 95%; IC50 (P388 [4]): 2.2 nM; Activity (PC-3): Active; Activity (Mus musculus [11]): < 10%; GI50 (HCT-116 [12]): 2 nM; selectivity ratio [13]: 2.5; MTD [14]: 25 mg/kg; IC50 [15]: < 400 nM
COc1cc2c(c(OC)c1OC)-c1ccc(OC)c(=O)cc1[C@@H](NC(C)=O)CC2 [COLCHICINE]	–	–	IC50 [15]: 500 nM
COc1ccccc1N(C)c1nc(Cl)nc2ccccc12	> 10000	4440	–
CN(c1ccc2c(c1)OCO2)c1nc(Cl)nc2ccccc12	65	31	–
CN(c1ccc([N+](=O)[O-])cc1)c1nc(Cl)nc2ccccc12	1400	770	–
CC[C@]1(O)C[C@@H]2CN(CCc3c([nH]c4ccccc34)[C@@](C(=O)OC)(c3cc4c(cc3OC)N(C)[C@H]3[C@@](O)(C(=O)OC)[C@H](OC(C)=O)[C@]5(CC)C=CCN6CC[C@]43[C@@H]65)C2)C1 [VINBLASTINE]	–	–	IC50 (P388 [3]): 0.6 nM; IC50 (P388 [4]): 27 nM
COc1ccc(N(C)c2ncnc3ccccc23)cc1	8	6	–
COc1ccc(N(C)c2nc(Cl)nc3ccccc23)cn1	29	17	GI50 (T47D [8]): 37 nM; GI50 (HCT-116 [12]): 40 nM
COc1ccc(N(C)c2nc(NC/C=C(\C)CCC=C(C)C)nc3ccccc23)cc1	–	–	GI50 (T47D [8]): 850 nM; GI50 (HCT-116 [12]): 350 nM
CN(c1ccccc1)c1nc(Cl)nc2ccccc12	300	210	–
COc1ccc(Nc2nc(Cl)nc3ccccc23)cc1	> 10000	> 10000	–
CN(c1ccc(O)cc1)c1nc(Cl)nc2ccccc12	120	85	–
CN(c1ccc(Oc2ccccc2)cc1)c1nc(Cl)nc2ccccc12	> 10000	> 10000	–
Cc1ccc(N(C)c2nc(Cl)nc3ccccc23)cc1	21	15	–

The next lines start with results.

EC50 (HCT-116 [1]) [nM]	EC50 (T47D [2]) [nM]	Compound	further results
13	10	COc1ccc(N(C)c2nc(Cl)nc3ccc(Cl)cc23)cc1	–
31	25	COc1cccc(N(C)c2nc(Cl)nc3ccccc23)c1	–
970	590	COc1ccc(N(C)c2nc(Cl)nc3cc(OC)c(OC)cc23)cc1	–
49	39	CCN(c1ccc(OC)cc1)c1nc(Cl)nc2ccccc12	–
15	9	COc1ccc(N(C)c2nc(Cl)nc3ccccc23)cc1OC	–
1110	680	COc1cccc(N(C)c2nc(Cl)nc3ccccc23)c1OC	–
5	5	CCOc1ccc(N(C)c2nc(Cl)nc3ccccc23)cc1	–
> 10000	> 10000	COc1ccc(Nc2nc(Cl)nc3cc(OC)c(OC)cc23)cc1	–
350	300	COc1ccc(N(C)c2nc(Cl)nc3cc(Cl)ccc23)cc1	–
